Experimental data taken from paper PMC11865470 (Communications Biology, 2025).
Where a chain is given by its changes, count along the chain named. Entries after “also recorded” stand apart in the source; their conditions may differ.

What was measured:
Kir1.1 = biological target: T1, Kir1.1 (Homo sapiens, UniProt P48048); test: whole-cell patch-clamp, off-target channel, 10 μM compound; type: cell-based; conditions: vs 0.1% DMSO
T1 sequence (P48048 1-391): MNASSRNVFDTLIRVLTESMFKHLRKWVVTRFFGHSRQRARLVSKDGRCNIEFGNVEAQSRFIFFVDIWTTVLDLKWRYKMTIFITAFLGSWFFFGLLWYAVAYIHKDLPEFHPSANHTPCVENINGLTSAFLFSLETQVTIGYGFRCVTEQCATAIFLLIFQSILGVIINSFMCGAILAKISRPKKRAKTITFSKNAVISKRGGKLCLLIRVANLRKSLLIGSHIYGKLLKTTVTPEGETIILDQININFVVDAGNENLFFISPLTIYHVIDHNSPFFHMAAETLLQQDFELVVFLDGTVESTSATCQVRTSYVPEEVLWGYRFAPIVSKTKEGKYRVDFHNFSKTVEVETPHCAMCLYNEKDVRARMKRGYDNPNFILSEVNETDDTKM
How it was run: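 Kir channels in transfected HEK293T cells, whole-cell. Pipette (mM): 135 KCl, 2 MgCl2, 10 HEPES, 1 EGTA, 4 Na2-ATP, pH 7.3. Bath (mM): 135 NaCl, 5 KCl, 1.5 CaCl2, 1 MgCl2, 10 HEPES, 10 glucose, pH 7.4. 0.1% DMSO bath applied before 10 μM test compound. Inhibition ratios compared by unpaired t-test, n = 5.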

KV7.1 = test: whole-cell patch-clamp, off-target channel, 10 μM compound; type: cell-based, Homo sapiens; conditions: for sensitivity of channel to compound: vs 0.1% DMSO
How it was run: (§1)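 KV channels in transiently transfected HEK293T cells, whole-cell. Pipette (mM): 140 KCl, 2.5 MgCl2, 11 EGTA, 10 HEPES, pH 7.4. Bath (mM): 145 NaCl, 2.8 KCl, 2 CaCl2, 1 MgCl2, 10 glucose, 10 HEPES, pH 7.4. 0.1% DMSO bath applied, then 10 μM test compound. DMSO vs compound inhibition ratio compared by unpaired t-test, n = 5.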

mOtop1/R554A = biological target: T2, mOtop1/R554A (Mus musculus, UniProt Q80VM9, R554A); test: patch-clamp, mOtop1 mutant; type: cell-based; conditions: for effect of mutating R554 on the compound's action on Otop1: Fig 5I, J
T2 sequence (Q80VM9 1-600 R554A): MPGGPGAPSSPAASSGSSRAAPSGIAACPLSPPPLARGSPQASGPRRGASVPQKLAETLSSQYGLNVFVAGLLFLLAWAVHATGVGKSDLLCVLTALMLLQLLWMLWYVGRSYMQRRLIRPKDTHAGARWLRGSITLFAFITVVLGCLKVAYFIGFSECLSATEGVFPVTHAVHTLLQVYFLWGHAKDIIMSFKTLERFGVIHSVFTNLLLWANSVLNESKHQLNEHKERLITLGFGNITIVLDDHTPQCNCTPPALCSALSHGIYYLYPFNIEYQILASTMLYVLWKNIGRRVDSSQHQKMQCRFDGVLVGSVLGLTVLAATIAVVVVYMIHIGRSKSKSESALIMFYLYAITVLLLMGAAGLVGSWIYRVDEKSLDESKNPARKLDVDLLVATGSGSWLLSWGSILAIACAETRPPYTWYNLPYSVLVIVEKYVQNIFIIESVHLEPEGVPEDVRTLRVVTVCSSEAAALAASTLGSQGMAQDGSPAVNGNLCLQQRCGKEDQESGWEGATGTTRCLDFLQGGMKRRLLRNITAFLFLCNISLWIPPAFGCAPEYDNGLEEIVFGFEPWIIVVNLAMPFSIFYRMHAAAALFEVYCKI

KV3.4 = biological target: T3, KV3.4 (Homo sapiens, UniProt Q03721); test: whole-cell patch-clamp, off-target channel, 10 μM compound; type: cell-based; conditions: vs 0.1% DMSO
T3 sequence (Q03721 1-635): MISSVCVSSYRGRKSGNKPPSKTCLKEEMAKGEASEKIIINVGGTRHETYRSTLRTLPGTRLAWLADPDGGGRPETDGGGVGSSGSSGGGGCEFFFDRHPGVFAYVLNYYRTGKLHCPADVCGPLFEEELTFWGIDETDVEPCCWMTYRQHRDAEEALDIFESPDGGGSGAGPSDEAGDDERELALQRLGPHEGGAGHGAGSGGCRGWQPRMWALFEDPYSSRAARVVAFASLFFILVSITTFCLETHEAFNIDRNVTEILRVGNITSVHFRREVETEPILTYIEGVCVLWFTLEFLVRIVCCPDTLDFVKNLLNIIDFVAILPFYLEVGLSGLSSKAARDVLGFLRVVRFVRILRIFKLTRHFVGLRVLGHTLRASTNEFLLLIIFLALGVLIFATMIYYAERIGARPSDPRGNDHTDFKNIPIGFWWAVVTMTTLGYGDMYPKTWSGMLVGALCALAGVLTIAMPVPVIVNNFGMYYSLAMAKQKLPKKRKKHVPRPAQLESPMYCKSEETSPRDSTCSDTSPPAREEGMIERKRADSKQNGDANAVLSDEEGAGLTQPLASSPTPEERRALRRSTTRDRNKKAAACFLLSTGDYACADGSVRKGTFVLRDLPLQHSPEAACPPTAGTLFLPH
How it was run: as §1

[1] = biological target: T4, mOtop1 channels co-expressed in HEK293 cells (Mus musculus, UniProt Q80VM9); test: live cell intracellular pH imaging; type: cell-based; conditions: 10 μM; for effect on intracellular pH changes mediated by mOtop1, acidification: extracellular pH 6.0/5.0; for effect on intracellular pH changes mediated by mOtop1, alkalinization: extracellular pH 8.5
T4 sequence (Q80VM9 1-600): T2 sequence (Q80VM9 1-600 R554A) with A554R
How it was run: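 HEK293 cells were electroporated (180 V, 25 ms) with pHmScarlet-mTurquise2, with or without mOtop1, and imaged 24 h later. Cells sat in pH 7.4 solution (mM: 140 KCl, 10 NaCl, 1 MgCl2, 20 HEPES), then were shifted to pH 8.5 (Tris), 6.0 (MES) or 5.0 (HomoPIPES). Test compound was 10 μM in the stimulus solution, with acetic acid pH 5.0 as positive control. FpHmScarlet/FmTurquise2 ratio read every 2 s.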

Structure (SMILES) | sensitivity of channel to compound (Kir1.1) | sensitivity of channel to compound (KV7.1) | effect of mutating R554 on the compound's action on Otop1 (mOtop1/R554A) | sensitivity of channel to compound (KV3.4) | effect on intracellular pH changes mediated by mOtop1, acidification [1] | effect on intracellular pH changes mediated by mOtop1, alkalinization [1] | inhibition ratio (KV7.1) | response of mutant to MFaN (mOtop1/R554A; 10 μM, pH 5.5) | response of mutant to MFaN (mOtop1/R554A; pHs of 4.5, 5.0, and 6.0)
Cc1cc(NC(=O)c2ccc(Br)o2)ccc1NC(=O)c1ccco1 [B2FAMP, 5-Bromo-N-[4-(2-furoylamino)-3-methylphenyl]-2-furamide] | completely resistant | completely resistant | only partially reduced | completely resistant | increases intracellular pH changes | no effect | – | – | –
CC(C)c1noc2ncc(C(=O)c3ccccc3O)cc12 [HIMOP, (2-hydroxyphenyl)-(3-propan-2-yl-5-isoxazolo[5,4-b]pyridinyl)methanone] | completely resistant | – | did not affect | completely resistant | increases intracellular pH changes | small but statistically significant increase in pHi; also recorded: increases intracellular pH changes; also recorded: slightly but significantly enhance | 16.4% | – | –
Cc1ccc(C(=O)Nc2ccc3ccccc3c2)o1 [MFaN, 5-methyl-N-2-naphthyl-2-furamide] | completely resistant | completely resistant | – | completely resistant | increases intracellular pH changes | no effect | – | entirely unresponsive; also recorded: completely abolished | completely unresponsive
